Experiment [1] can be described thus: inhibitors of TNFa-induced NFkB p65 translocation, primary screen, imaging, HUVEC, MLSMR starter and 10KST1 sets (AID 438).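 For inhibition: signal is the nuclear over cytoplasmic p65 intensity ratio per well.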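 Note: compound added about 3h40 before a 20 min TNFalpha stimulation.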 The conditions noted are these: HUVEC TNFa-induced p65 nuclear translocation; cell count: measured here: nuclei count (cytotoxicity indicator), at 2.08 µM; inhibition: at 2 µM, stronger effect = higher value, 0% TNFa-plus-vehicle, 100% no-TNFa wells.

Experiment [2] is described as follows: inhibitors of mutant huntingtin aggregation, primary screen, imaging, exon1htt(103Q)mCFP cells, high-content imaging (AID 483;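 active = visual image review flags a hit and inhibition of aggregation exceeds 20%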;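 note: compound exposure lasted 3 days before fixation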;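 for nuclei count: percent of the per-plate median nuclei count of sample wells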). As to conditions: exon1htt(103Q)mCFP cell line, aggregate imaging, at 2 µM; inhibition of aggregation: stronger effect = higher value; nuclei count: measured here: cell count, toxicity.
Experiment [3] in a line: inhibitors of E-selectin induction by TNFa, primary screen, imaging, HUVEC, immunofluorescence, MLSMR starter and 10KST1 sets (AID 487;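 active = visually confirmed hit in the image check and inhibition above 20%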;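 for inhibition: signal is fraction of cell area covered by stained E-selectin grains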;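 for nuclei count: 100% = median nuclei count of all wells on the same plate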). As to conditions: HUVEC TNFalpha-induced E-selectin immunofluorescence imaging, at 2 µM; inhibition: stronger effect = higher value; nuclei count: measured here: cell number, toxicity.
For experiment [4], the target named is Voltage-gated potassium channel subunit beta-2 (Rattus norvegicus) (UniProt P62483). Kind of experiment: KvBeta enzyme negative modulators, primary screen, biochemical, NADPH fluorescence (AID 622;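 active = fluorescence slope higher than the sample average by over 3 SD, cut at about -0.22 in these data, passing the limit was not always enough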;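 note: slope of raw intensity against log time taken from 70 to 1610 s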). The conditions noted are these: recombinant KvBeta, 4-cyanobenzaldehyde reduction, at 10 µM, stronger effect = higher value.
Sequence of Voltage-gated potassium channel subunit beta-2 (Rattus norvegicus) (P62483 whole entry, looked up): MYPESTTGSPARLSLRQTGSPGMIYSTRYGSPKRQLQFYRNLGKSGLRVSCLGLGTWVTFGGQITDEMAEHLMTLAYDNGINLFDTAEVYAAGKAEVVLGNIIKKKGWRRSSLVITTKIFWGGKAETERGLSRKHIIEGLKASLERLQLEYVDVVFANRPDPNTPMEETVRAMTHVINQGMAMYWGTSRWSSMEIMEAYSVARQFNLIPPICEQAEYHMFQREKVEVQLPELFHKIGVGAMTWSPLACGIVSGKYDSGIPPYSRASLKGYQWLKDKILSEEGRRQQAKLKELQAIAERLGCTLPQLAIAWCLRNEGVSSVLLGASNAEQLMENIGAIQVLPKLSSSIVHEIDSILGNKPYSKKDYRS
Experiment [5] shares this target. Kind of experiment: KvBeta positive modulators, primary screen, biochemical, NADPH fluorescence (AID 623;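 active = NADPH fluorescence slope more negative than the mean of all samples by about 3 SD, 99.7% confidence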;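 note: fluorescence intensity change per second fitted from 20 to 320 s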). The conditions noted are these: Recombinant KvBeta, NADPH fluorescence decrease slope, 10 min; at 10 µM; stronger effect = lower value.
In experiment [6] the target is Alpha-2C adrenergic receptor (Homo sapiens) (UniProt P18825). The experiment is described as follows: modulators of alpha2C/GIRK thallium flux, primary screen, cell-based, HEK293 alpha2C/GIRK1/2 (AID 624;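 active = fluorescence slope after compound addition differing from the mean of all screened samples at 99.7% confidence, in either direction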;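 note: slope of fluorescence ratio to pre-addition baseline per second over 15 to 24 s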). The conditions noted are these: thallium flux BTC fluorescence, at 10 µM, actives lie on both sides.
Sequence of Alpha-2C adrenergic receptor (Homo sapiens) (P18825 whole entry, looked up): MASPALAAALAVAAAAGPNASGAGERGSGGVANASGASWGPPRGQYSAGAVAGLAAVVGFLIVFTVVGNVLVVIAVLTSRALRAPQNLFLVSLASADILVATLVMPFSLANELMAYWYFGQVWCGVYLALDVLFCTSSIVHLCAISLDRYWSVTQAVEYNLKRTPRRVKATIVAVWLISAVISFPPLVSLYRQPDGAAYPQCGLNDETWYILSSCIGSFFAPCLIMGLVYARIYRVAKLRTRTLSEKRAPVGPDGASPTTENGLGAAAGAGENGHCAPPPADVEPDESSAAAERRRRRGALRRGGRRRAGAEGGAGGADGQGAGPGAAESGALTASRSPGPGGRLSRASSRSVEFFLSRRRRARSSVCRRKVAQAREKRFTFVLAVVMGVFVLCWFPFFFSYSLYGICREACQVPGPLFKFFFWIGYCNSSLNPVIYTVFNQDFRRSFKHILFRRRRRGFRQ
A short description of experiment [7]: inhibitors of larval lipid processing in zebrafish, primary screen, whole organism, PED6 fluorescence, gall bladder and intestine (AID 686;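 active = a full or partial loss of lipid-probe fluorescence in the fish gall bladder, intestine or both, judged by eye; inactive = no fluorescence loss, or compound toxic to the fish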;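 note: larvae 5 to 7 days old with five fish per well; signal comes from phospholipase A2 cleavage of quenched PED6 carried via bile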). The conditions noted are these: Zebrafish larvae PED6 lipid processing, fluorescence scoring; screened at 20 µM (by protocol). The essentials: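 System: live zebrafish larvae aged 5-7 days, whole organism; measure: graded gall bladder and intestinal fluorescence inhibition per well; incubation: overnight exposure; reagent: ingested quenched lipid PED6 at 100 nM; signal: By-eye fluorescence microscopy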

A short description of experiment [8]: inhibitors of Sendai virus-induced IRF3 signaling, primary screen, TLR/RLR signaling modifier project, cell-based, Sendai virus stimulus, luciferase, 10K MLSCN set (AID 602276;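 active = inhibition at or above 50% at 10 µM; inactive = inhibition below 50%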;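 note: firefly luciferase from ISG56 promoter only with Renilla not read in this screen; 0% = Sendai virus plus DMSO and 100% = medium plus DMSO without virus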). As to conditions: HEK293 RL24 IRF3 luciferase reporter, at 10 µM, stronger effect = higher value.
Experiment [9] in a line: inhibitors of poly I:C-induced TLR3 signaling, primary screen, cell-based, poly I:C stimulus, luciferase, 10K MLSCN set (AID 602277;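 active = inhibition of the reporter signal at or above 50%; inactive = inhibition below 50%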). The conditions noted are these: HEK293-TLR3 RL24 IRF3 luciferase reporter, at 10 µM, stronger effect = higher value. On the technique in general: Reporter assays use an easily measured gene product as a stand-in for the process of interest.
Experiment [10] deals with Muscarinic acetylcholine receptor M4 (Homo sapiens) (UniProt P08173). The experiment is described as follows: compounds altering M4/GIRK thallium flux, either direction, primary screen, M4 allosteric agonist project, cell-based, HEK293 M4/GIRK, BTC-AM (AID 625;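 active = fluorescence slope after compound addition differing from the mean of all tested samples at 99.7% confidence, mostly higher but some lower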;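 note: thallium influx through GIRK channels coupled to M4 in HEK293 cells with BTC-AM dye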). As to conditions: at 10 µM, actives lie on both sides. The essentials:
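Material: M4/GIRK1/GIRK2 stable HEK293 cell line. Medium: pH 7.3 thallium assay buffer. Dosing: single compound concentration, 10 µM final. Schedule: 1 h dye loading, 2 min kinetic read. Measured by: kinetic fluorescence with BTC-AM dye. Read-out: post-addition slope, 15–24 s, of baseline-normalized fluorescence. Benchmarks: carbachol and DMSO controls.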

Active and inactive are the calls of the source.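 Rule for the calls, unless noted: active = inhibition above 20% together with a positive visual image hit; inconclusive = visual image hit but inhibition not above 20%; inactive = no visual image hit.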

Sequence of Muscarinic acetylcholine receptor M4 (Homo sapiens) (P08173 whole entry, looked up): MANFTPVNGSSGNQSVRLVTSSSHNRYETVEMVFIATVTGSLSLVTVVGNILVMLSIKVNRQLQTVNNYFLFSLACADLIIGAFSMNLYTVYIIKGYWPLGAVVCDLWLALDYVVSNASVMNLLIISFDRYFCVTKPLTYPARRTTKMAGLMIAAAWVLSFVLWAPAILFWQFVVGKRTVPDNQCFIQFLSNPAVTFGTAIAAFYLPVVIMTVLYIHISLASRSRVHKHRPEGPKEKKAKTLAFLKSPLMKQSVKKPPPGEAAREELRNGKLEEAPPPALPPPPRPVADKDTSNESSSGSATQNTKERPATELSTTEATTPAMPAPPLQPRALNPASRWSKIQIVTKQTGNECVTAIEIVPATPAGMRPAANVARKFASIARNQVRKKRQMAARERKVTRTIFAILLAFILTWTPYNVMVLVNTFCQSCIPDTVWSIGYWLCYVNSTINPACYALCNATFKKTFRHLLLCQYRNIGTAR

One may read the inhibition as the change of the read-out against control, counted positive when it falls. Turning to `COCCCNCC(=O)Nc1ccc(OC(F)(F)F)cc1`, in experiment [1], the cell count amounted to 363. For the same compound, the figures for the inhibition in [1], in experiment [8] and in experiment [9] were 14.4% (inactive), -4.19% (inactive) and -0.468% (inactive), respectively. The inhibition of aggregation in [2] is -4.3% (inactive). The figures for the nuclei count in [2] and in experiment [3] were 89.5% and 119%, respectively. Besides, the fluorescence slope in [4] is -0.403 (inactive). In addition, in [5], the NADPH fluorescence slope is -4.5e-05 (inactive). For the same compound, the slope in experiment [6] was 0.00627 (inactive). Moreover, in [7], the result was inactive.
As for `CCCCN(CC)S(=O)(=O)c1ccc2c(c1)CCCN2C(C)=O`, the cell count in experiment [1] was found to be 490. Also, the inhibition was 2.9% (inactive) in [1], -88.5% (inactive) in [3], 0.955% (inactive) in experiment [8] and 6.93% (inactive) in experiment [9]. In addition, in experiment [2], the inhibition of aggregation is 17.1% (inactive). Also, the figures for the nuclei count in [2] and in experiment [3] were 111% and 103%, respectively. Further, the fluorescence slope in [4] is -0.545 (inactive); in experiment [10], 0.0053 (inactive). Moreover, the NADPH fluorescence slope in experiment [5] is -2.8e-05 (inactive).
As for `CC(=O)Nc1ccc(S(=O)(=O)N2CCN(C(C)CCc3ccccc3)CC2)cc1` (stereo not drawn), the cell count in [1] came out at 440. Besides, the inhibition in experiment [1] was 0% (inactive); in experiment [3] it was 1.2% (inactive); in experiment [8], 7.51% (inactive); in [9] it was 20.1% (inactive). Also, the inhibition of aggregation in experiment [2] is 2.6% (inactive). The nuclei count in experiment [2] came to 69.7%; in experiment [3], 96.1%. The fluorescence slope in [4] was -0.538 (inactive); in experiment [10] it was 0.00422 (inactive). In [5], the NADPH fluorescence slope is -6.4e-05 (inactive).
For the compound `O=C1CC(c2ccccc2)CC(O)=C1C=NCCCN1CCOCC1` (stereo not drawn), the cell count in [1] was determined as 307. Further, the inhibition in [1] was 3.9% (inactive); in experiment [3], 49.8% (inactive); in [8], 7.43% (inactive); in [9], 9.1% (inactive). For the same compound, in experiment [2], the inhibition of aggregation is 22.3% (inactive). In addition, the nuclei count was 88.8% in experiment [2] and 69.3% in [3]. For the same compound, the fluorescence slope in experiment [4] was -0.466 (inactive); in experiment [10], 0.00557 (inactive). Besides, the NADPH fluorescence slope in experiment [5] is -4e-06 (inactive).
In the case of `Cc1ccc(Cn2ccc(NC(=O)c3noc4c3CCCC4)n2)cc1`, the cell count in experiment [1] is 246. Also, the inhibition was -0.8% (inactive) in [1], 44.7% (inactive) in [3], 10% (inactive) in experiment [8] and -98.2% (inactive) in experiment [9]. Moreover, the inhibition of aggregation in experiment [2] is -6.8% (inactive). Further, the values for the nuclei count in [2] and in experiment [3] were 97.7% and 117%, respectively. In addition, the fluorescence slope was -0.539 (inactive) in [4] and 0.00747 (inactive) in experiment [10]. Further, in [5], the NADPH fluorescence slope was -3.2e-05 (inactive).
For the compound `CCOc1cc(C)c(C(C)C)cc1S(=O)(=O)N1CCN(C)CC1`, the cell count in [1] amounted to 775. Moreover, the inhibition in [1] was -2.4% (inactive); in [3], -3% (inactive); in experiment [8], -9.48% (inactive); in experiment [9], -5.37% (inactive). In experiment [2], the inhibition of aggregation was 19% (inactive). For the same compound, the figures for the nuclei count in [2] and in experiment [3] were 93.4% and 112%, respectively. In addition, the fluorescence slope in experiment [4] was -0.475 (inactive); in [10] it was 0.00438 (inactive). For the same compound, the NADPH fluorescence slope in experiment [5] is 1.9e-05 (inactive).
As for `COc1ccccc1CN(Cc1nc2ccccc2c(=O)[nH]1)C(=O)Nc1ccccc1`, the cell count in experiment [1] came out at 733. For the same compound, the inhibition in [1] was -6.8% (inactive); in experiment [3], -68.2% (inactive); in experiment [8], 3.14% (inactive); in experiment [9], 12.2% (inactive). In addition, the inhibition of aggregation in [2] is 16.9% (inactive). The nuclei count amounted to 87.7% in [2] and 134% in [3]. Also, the fluorescence slope in experiment [4] is -0.49 (inactive); in experiment [10] it was 0.0059 (inactive). Further, the NADPH fluorescence slope in [5] is -4.8e-05 (inactive).
Regarding `COC(=O)c1ccc(CSc2nc(-c3ccc(OC)cc3)nc3c2c(=O)n(C)c(=O)n3C)o1`, the cell count in experiment [1] came to 487. For the same compound, the inhibition in experiment [1] was 8.9% (inactive); in experiment [3], -5.9% (inactive); in [8], 24% (inactive); in [9], 30.6% (inactive). Besides, in experiment [2], the inhibition of aggregation was -0.5% (inactive). The nuclei count in experiment [2] amounted to 89.2%; in [3], 103%. In addition, the values for the fluorescence slope in [4] and in [10] were -0.409 (inactive) and 0.00884 (inactive), respectively. Besides, the NADPH fluorescence slope in experiment [5] is 0.000102 (inactive).
